Source: ChEMBL document CHEMBL1833921, “Synthesis and biological evaluation of phenstatin metabolites” (Bioorg Med Chem, 2011)

Columns and labels:
M14 = assay: Cytotoxicity against human M14 cells after 48 hrs by sulforhodamine B assay; type: functional; conditions: M14, 48 h
[1] = Cell cycle arrest in mouse DA1-3b cells assessed as accumulation at sub-G1 phase at 10^-4 M after 24 hrs using propidium iodide staining by cytofluorometry (reference value: 0.7 %); type: functional, cell-based
How it was run: (§1)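 DA1-3b murine leukemia cells were exposed to the compound for 24 h. They were then stained in a solution containing propidium iodide (50 µg/mL) and RNase A (0.5 mg/mL) and analysed on a FACScan cytofluorometer. The percentage of cells in each cell-cycle phase was reported, with several compound concentrations tested.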

CCRF-CEM = assay: Cytotoxicity against human CCRF-CEM cells after 48 hrs by sulforhodamine B assay; type: functional
HCT-15 = assay: Cytotoxicity against human HCT15 cells after 48 hrs by sulforhodamine B assay; type: functional; conditions: HCT-15, 48 h
MDA-MB-468 = assay: Cytotoxicity against human MDA-MB-468 cells after 48 hrs by sulforhodamine B assay; type: functional; conditions: MDA-MB-468, 48 h
HCT-116 = assay: Cytotoxicity against human HCT116 cells after 48 hrs by sulforhodamine B assay; type: functional; conditions: HCT-116, 48 h
[2] = Cell cycle arrest in mouse DA1-3b cells assessed as accumulation at G1 phase at 10^-4 M after 24 hrs using propidium iodide staining by cytofluorometry (reference value: 52.2 %); type: functional, cell-based; how it was run: as §1
[3] = Cell cycle arrest in mouse DA1-3b cells assessed as accumulation at S phase at 10^-5 M after 24 hrs using propidium iodide staining by cytofluorometry (reference value: 28.0 %); type: functional, cell-based; how it was run: as §1
RXF 393 = assay: Cytotoxicity against human RXF393 cells after 48 hrs by sulforhodamine B assay; type: functional; conditions: RXF 393, 48 h
NCI-H522 = assay: Cytotoxicity against human NCI-H522 cells after 48 hrs by sulforhodamine B assay; type: functional; conditions: NCI-H522, 48 h
OVCAR-4 = assay: Cytotoxicity against human OVCAR4 cells after 48 hrs by sulforhodamine B assay; type: functional; conditions: OVCAR-4, 48 h
SN12C = assay: Cytotoxicity against human SN12C cells after 48 hrs by sulforhodamine B assay; type: functional
HT-29 = assay: Cytotoxicity against human HT29 cells after 48 hrs by sulforhodamine B assay; type: functional; conditions: HT-29, 48 h
SK-MEL-28 = assay: Cytotoxicity against human SK-MEL-28 cells after 48 hrs by sulforhodamine B assay; type: functional; conditions: SK-MEL-28, 48 h
HCC 2998 = assay: Cytotoxicity against human HCC2998 cells after 48 hrs by sulforhodamine B assay; type: functional; conditions: HCC 2998, 48 h
SK-OV-3 = assay: Cytotoxicity against human SKOV3 cells after 48 hrs by sulforhodamine B assay; type: functional; conditions: SK-OV-3, 48 h
[4] = Inhibition of bovine brain tubulin polymerization after 30 mins by turbidimetry analysis; design: species or system Bos taurus
How it was run: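 Lyophilized bovine brain tubulin (97%) reconstituted to 5 mg/mL in 80 mM PIPES pH 6.9, 2 mM MgCl₂, 0.5 mM EGTA, 1.0 mM GTP and 5% glycerol. Compound in DMSO was added to this solution in a quartz cuvette at 0 °C. Assembly was followed as the rise in absorbance at 340 nm at 37 °C. IC₅₀ is the molar concentration halving the extent of assembly after 30 min.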

KM12 = assay: Cytotoxicity against human KM12 cells after 48 hrs by sulforhodamine B assay; type: functional; conditions: KM12, 48 h
NCI-H322M = assay: Cytotoxicity against human NCI-H322M cells after 48 hrs by sulforhodamine B assay; type: functional
[5] = Cell cycle arrest in mouse DA1-3b cells assessed as accumulation at sub-G1 phase at 10^-6 M after 24 hrs using propidium iodide staining by cytofluorometry (reference value: 0.7 %); type: functional, cell-based; how it was run: as §1
SK-MEL-2 = assay: Cytotoxicity against human SK-MEL-2 cells after 48 hrs by sulforhodamine B assay; type: functional; conditions: SK-MEL-2, 48 h
OVCAR-3 = assay: Cytotoxicity against human OVCAR3 cells after 48 hrs by sulforhodamine B assay; type: functional; conditions: OVCAR-3, 48 h
[6] = Cell cycle arrest in mouse DA1-3b cells assessed as accumulation at G2/M phase at 10^-6 M after 24 hrs using propidium iodide staining by cytofluorometry (reference value: 18.0 %); type: functional, cell-based; how it was run: as §1
NCI/ADR-RES = assay: Cytotoxicity against human NCI/ADR-RES cells after 48 hrs by sulforhodamine B assay; type: functional
[7] = Cell cycle arrest in mouse DA1-3b cells assessed as accumulation at S phase at 10^-6 M after 24 hrs using propidium iodide staining by cytofluorometry (reference value: 28.0 %); type: functional, cell-based; how it was run: as §1
[8] = Cell cycle arrest in mouse DA1-3b cells assessed as accumulation at G2/M phase at 10^-4 M after 24 hrs using propidium iodide staining by cytofluorometry (reference value: 18.0 %); type: functional, cell-based; how it was run: as §1
EKVX = assay: Cytotoxicity against human EKVX cells after 48 hrs by sulforhodamine B assay; type: functional
[9] = Cell cycle arrest in mouse DA1-3b cells assessed as accumulation at G1 phase at 10^-5 M after 24 hrs using propidium iodide staining by cytofluorometry (reference value: 52.2 %); type: functional, cell-based; how it was run: as §1
A549 [10] = assay: Cytotoxicity against human A549/ATCC cells after 48 hrs by sulforhodamine B assay; type: functional; conditions: A549, 48 h
[11] = Cell cycle arrest in mouse DA1-3b cells assessed as accumulation at G2/M phase at 10^-5 M after 24 hrs using propidium iodide staining by cytofluorometry (reference value: 18.0 %); type: functional, cell-based; how it was run: as §1
K562 = assay: Cytotoxicity against human K562 cells after 48 hrs by sulforhodamine B assay; type: functional; conditions: K562, 48 h
UO-31 = assay: Cytotoxicity against human UO31 cells after 48 hrs by sulforhodamine B assay; type: functional; conditions: UO-31, 48 h
NCI-H460 = assay: Cytotoxicity against human NCI-H460 cells after 48 hrs by sulforhodamine B assay; type: functional; conditions: NCI-H460, 48 h
CAKI-1 = assay: Cytotoxicity against human Caki1 cells after 48 hrs by sulforhodamine B assay; type: functional; conditions: CAKI-1, 48 h
HL-60 = assay: Cytotoxicity against human HL60 cells after 48 hrs by sulforhodamine B assay; type: functional; conditions: HL-60, 48 h
MDA-MB-231 = assay: Cytotoxicity against human MDA-MB-231/ATCC cells after 48 hrs by sulforhodamine B assay; type: functional; conditions: MDA-MB-231, 48 h
SF-268 = assay: Cytotoxicity against human SF268 cells after 48 hrs by sulforhodamine B assay; type: functional; conditions: SF-268, 48 h
MDA-MB-435 = assay: Cytotoxicity against human MDA-MB-435 cells after 48 hrs by sulforhodamine B assay; type: functional; conditions: MDA-MB-435, 48 h
DU-145 = assay: Cytotoxicity against human DU145 cells after 48 hrs by sulforhodamine B assay; type: functional; conditions: DU-145, 48 h
SF-295 = assay: Cytotoxicity against human SF295 cells after 48 hrs by sulforhodamine B assay; type: functional; conditions: SF-295, 48 h
[12] = Cell cycle arrest in mouse DA1-3b cells assessed as accumulation at G2/M phase after 24 hrs using propidium iodide staining by cytofluorometry; type: functional, cell-based; how it was run: as §1
MCF7 = assay: Cytotoxicity against human MCF7 cells after 48 hrs by sulforhodamine B assay; type: functional; conditions: MCF7, 48 h
A549 [13] = assay: Cytotoxicity against human A549 cells after 48 hrs by sulforhodamine B assay; type: functional; conditions: A549, 48 h
[14] = Cell cycle arrest in mouse DA1-3b cells assessed as accumulation at S phase at 10^-4 M after 24 hrs using propidium iodide staining by cytofluorometry (reference value: 28.0 %); type: functional, cell-based; how it was run: as §1
UACC-62 = assay: Cytotoxicity against human UACC62 cells after 48 hrs by sulforhodamine B assay; type: functional; conditions: UACC-62, 48 h
COLO 205 = assay: Cytotoxicity against human COLO205 cells after 48 hrs by sulforhodamine B assay; type: functional; conditions: COLO 205, 48 h
SF-539 = assay: Cytotoxicity against human SF539 cells after 48 hrs by sulforhodamine B assay; type: functional; conditions: SF-539, 48 h
Hs-578T = assay: Cytotoxicity against human HS578T cells after 48 hrs by sulforhodamine B assay; type: functional
OVCAR-5 = assay: Cytotoxicity against human OVCAR5 cells after 48 hrs by sulforhodamine B assay; type: functional; conditions: OVCAR-5, 48 h
A498 = assay: Cytotoxicity against human A498 cells after 48 hrs by sulforhodamine B assay; type: functional; conditions: A498, 48 h
[15] = Cell cycle arrest in mouse DA1-3b cells assessed as accumulation at G1 phase at 10^-6 M after 24 hrs using propidium iodide staining by cytofluorometry (reference value: 52.2 %); type: functional, cell-based; how it was run: as §1
[16] = Cell cycle arrest in mouse DA1-3b cells assessed as accumulation at sub-G1 phase at 10^-5 M after 24 hrs using propidium iodide staining by cytofluorometry (reference value: 0.7 %); type: functional, cell-based; how it was run: as §1

Q: Which results are given for `COc1ccc(C(=O)c2cc(OC)c(OC)c(OC)c2)c(OC)c1O`?
A: GI50 (M14): < 10 nM; Activity [1]: 36.5%; GI50 (CCRF-CEM): 28.8 nM; GI50 (HCT-15): 10.6 nM; GI50 (MDA-MB-468): 249 nM; GI50 (HCT-116): 32 nM; Activity [2]: 26.1%; Activity [3]: 11.8%; GI50 (RXF 393): 15.9 nM; GI50 (NCI-H522): < 10 nM; GI50 (OVCAR-4): 73 nM; GI50 (SN12C): 46.9 nM; GI50 (HT-29): 3460 nM; GI50 (SK-MEL-28): 9460 nM; GI50 (HCC 2998): 211 nM; GI50 (SK-OV-3): 89.6 nM; IC50 [4]: 3200 nM; GI50 (KM12): < 10 nM; GI50 (NCI-H322M): < 10 nM; Activity [5]: 17.5%; GI50 (SK-MEL-2): 26.6 nM; GI50 (OVCAR-3): 22.2 nM; Activity [6]: 47.2%; GI50 (NCI/ADR-RES): < 10 nM; Activity [7]: 13.1%; Activity [8]: 25.3%; GI50 (EKVX): 611 nM; Activity [9]: 24.7%; GI50 (A549 [10]): 41.3 nM; Activity [11]: 32.9%; GI50 (K562): < 10 nM; GI50 (UO-31): 48.9 nM; GI50 (NCI-H460): 50.7 nM; GI50 (CAKI-1): 120 nM; GI50 (HL-60): 23.5 nM; GI50 (MDA-MB-231): 24.6 nM; GI50 (SF-268): 21.1 nM; GI50 (MDA-MB-435): < 10 nM; GI50 (DU-145): 20.9 nM; GI50 (SF-295): 19.9 nM; Activity [12]: Dose-dependent effect; GI50 (MCF7): 26.4 nM; GI50 (A549 [13]): 41.3 nM; Activity [14]: 11.6%; GI50 (UACC-62): 27.3 nM; GI50 (COLO 205): 6200 nM; GI50 (SF-539): 15.1 nM; GI50 (Hs-578T): < 10 nM; GI50 (OVCAR-5): 651 nM; GI50 (A498): 2720 nM; Activity [15]: 21.5%; Activity [16]: 30%
